Data published in ChEMBL document CHEMBL1129563, “Opioid antagonist activity of naltrexone-derived bivalent ligands: importance of a properly oriented molecular scaffold to guide "address" recognition at kappa opioid receptors” (J Med Chem, 1996).

Legend:
[1] = target: Mu-type opioid receptor (Cavia porcellus) (UniProt P97266); experiment: Ke value is obtained from IC50 ratio value when compared with Opioid receptor mu 1 agonist in Guinea pig Ileum using DAMGO as radioligand; format: functional, tissue-based
In short: (§1)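 Antagonism was tested on electrically stimulated guinea pig ileum (morphine, EK, DAMGO, U-50488) and mouse vas deferens (DADLE, DPDPE). Antagonist (usually 100 nM, some at 20 nM) was incubated 15 min before agonist. IC50 ratio is agonist IC50 with antagonist over control IC50 in the same preparation. Ke = [antagonist]/(IC50 ratio − 1). Three or more replicates were run. Selectivity is given as Ke ratios.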

[2] = target: Kappa-type opioid receptor (Cavia porcellus) (UniProt P41144); experiment: Ke value was obtained from IC50 ratio values when compared with Opioid receptor kappa 1 agonist in Guinea pig Ileum using EK as radioligand; format: functional, tissue-based; in short: as §1
[3] = tested on: Delta-type opioid receptor; experiment: Delta opioid activity on Mouse vas deference using DADLE as standard; in short: as §1
[4] = Kappa opioid activity was evaluated on electrically stimulated guinea pig ileum by using ethylketazocine (EK) as standard.; format: tissue-based; in short: as §1
[5] = Mu opioid activity was evaluated on electrically stimulated guinea pig ileum by using morphine(M) as standard.; format: tissue-based; in short: as §1
[6] = Selectivity ratio between morphine and ethylketazocine potencies in GPI and MVD preparations; in short: as §1
Mus musculus [7] = experiment: Antagonistic activity after subcutaneous administration (6.2 umol/kg) with a peak time of 30 mins in mice (using U-50488 as agonist, kappa selective); format: functional; settings: sc, 0.5 h
In short: (§2)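 Tail-flick test in Swiss Webster mice. The antagonist was given sc at 6.2 μmol/kg, timed so its 30 min peak fell at the centre of the observation period. Morphine and U-50488 were given sc (μmol/kg) and DPDPE icv (nmol/mouse). Agonist ED50 was found in control and treated mice and expressed as the treated/control ED50 ratio.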

Mus musculus [8] = experiment: Antagonistic activity after subcutaneous administration (6.2 umol/kg) with a peak time of 30 mins in mice (using morphine as agonist, mu selective); format: functional; settings: sc, 0.5 h; in short: as §2
Mu-type opioid receptor [9] = target: T1, Mu-type opioid receptor (Cavia porcellus, UniProt P97266); experiment: Binding affinity against Opioid receptor mu 1 in Guinea pig brain membranes; format: cell membranes, Membrane
In short: (§3)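 Competition binding against radioligands in guinea pig brain membranes. μ sites used [3H]DAMGO. κ sites used [3H]EK with 1 μM DAMGO, and δ sites used [3H]DADLE with 1 μM DAMGO. Ki is the geometric mean of three replicates. Selectivity is given as δ/μ and κ/μ Ki ratios.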

[10] = target: T2, Kappa-type opioid receptor (Cavia porcellus, UniProt P41144); experiment: Binding affinity against Kappa Opioid receptor in Guinea pig brain membranes; format: cell membranes, Membrane; in short: as §3
[11] = target: Delta-type opioid receptor (Mus musculus) (UniProt P32300); experiment: Ke value was obtained from IC50 ratio value when compared with delta opioid agonist in MVD preparations using DADLE as radioligand; format: functional; in short: as §1
[12] = target: Mu-type opioid receptor (Cavia porcellus) (UniProt P97266); experiment: Ke value was obtained from IC50 ratio value when compared with Opioid receptor mu 1 agonist in Guinea pig Ileum using DAMGO as radioligand; format: functional, tissue-based; in short: as §1
[13] = target: Kappa-type opioid receptor (Cavia porcellus) (UniProt P41144); experiment: Ke value was obtained from IC50 ratio value when compared with Opioid receptor kappa 1 agonist in Guinea pig Ileum using U-50488 as radioligand; format: functional, tissue-based; in short: as §1
[14] = target: Kappa-type opioid receptor (Cavia porcellus) (UniProt P41144); experiment: Ke value was obtained from IC50 ratio value when compared with kappa opioid agonist in Guinea pig Ileum using EK as radioligand; format: functional, tissue-based; in short: as §1
[15] = target: Delta-type opioid receptor (Homo sapiens) (UniProt P41143); experiment: Ke value was obtained from IC50 ratio value when compared with delta opioid agonist in […] using DPDPE as radioligand; format: functional, tissue-based; settings: target entry is the homologue from another species
[16] = Ratio of antagonistic activity of treated/control; antinociceptive effect of DPDPE opioid agonist in Mice; format: functional; in short: as §2
[17] = Ratio of antagonistic activity of treated/control; antinociceptive effect of U-50488 opioid agonist in Mice; format: functional; in short: as §2
[18] = Ratio of antagonistic activity treated/control in Mice; antinociceptive effect of morphine opioid agonist in Mice; format: functional; in short: as §2
[19] = target: T3, Opioid receptors; mu & delta (Homo sapiens) (UniProt P41143+P35372); experiment: Selectivity ratio between delta and mu opioid receptor from guinea pig brain membrane; in short: as §3
[20] = target: T3, Opioid receptors; mu & delta (Homo sapiens); experiment: Selectivity ratio between delta to that of mu opioid receptor; format: protein assay; in short: as §1
[21] = target: T4, Opioid receptors; mu & kappa (Homo sapiens) (UniProt P41145+P35372); experiment: Selectivity ratio between kappa and mu opioid receptor from guinea pig brain membrane; in short: as §3
[22] = target: T4, Opioid receptors; mu & kappa (Homo sapiens); experiment: Selectivity ratio between kappa to that of mu opioid receptor; format: protein assay; in short: as §1
[23] = target: Delta-type opioid receptor (Homo sapiens) (UniProt P41143); experiment: Selectivity ratio between Ke value to that of DAMGO (using DADLE as agonist; delta agonist/DAMGO); format: functional
In short: (§4)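 Ke values came from IC50 ratios (n ≥ 3) in GPI and MVD, with antagonist preincubated 15 min. Ke = [antagonist]/(IC50 ratio − 1). The reported ratio is Ke against a κ agonist (EK, U-50488) or δ agonist (DADLE, DPDPE) divided by Ke against DAMGO.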

[24] = target: Kappa-type opioid receptor (Homo sapiens) (UniProt P41145); experiment: Selectivity ratio between Ke value to that of DAMGO (using EK as agonist; k agonist/DAMGO); format: functional; in short: as §4
[25] = target: Kappa-type opioid receptor (Homo sapiens) (UniProt P41145); experiment: Selectivity ratio between Ke value to that of DAMGO (using U-50488 as agonist; k agonist/DAMGO); format: functional; in short: as §4
Mus musculus [26] = experiment: Antagonistic activity after […] with a peak time of 30 mins in mice (using DPDPE as agonist, delta selective); format: functional; in short: as §2
[27] = target: Delta-type opioid receptor (Homo sapiens) (UniProt P41143); experiment: Selectivity ratio between Ke value to that of DAMGO (using DPDPE as agonist; delta agonist/DAMGO); format: functional; in short: as §4
[28] = target: Delta-type opioid receptor (Mus musculus) (UniProt P32300); experiment: Ke value is obtained from IC50 ratio values when compared with delta opioid agonists in MVD preparations using DADLE as radioligand; format: functional; in short: as §1
Mu-type opioid receptor [29] = target: T1, Mu-type opioid receptor; experiment: Opioid receptor mu 1 antagonistic activity in guinea pig ileum; format: functional, tissue-based; in short: as §1
[30] = target: T2, Kappa-type opioid receptor; experiment: Binding affinity against Opioid receptor kappa 1 in Guinea pig brain membranes; format: cell membranes, Membrane; in short: as §3
[31] = Selectivity ratio between DADLE and ethylketazocine potencies in GPI and MVD preparations; in short: as §1

Mu-type opioid receptor (Cavia porcellus), sequence (P97266 whole entry): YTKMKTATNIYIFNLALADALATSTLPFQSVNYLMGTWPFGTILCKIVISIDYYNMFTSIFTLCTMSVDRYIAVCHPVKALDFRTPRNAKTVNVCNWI
T1 sequence (P97266 whole entry): as above
Delta-type opioid receptor (Mus musculus), sequence (P32300 whole entry): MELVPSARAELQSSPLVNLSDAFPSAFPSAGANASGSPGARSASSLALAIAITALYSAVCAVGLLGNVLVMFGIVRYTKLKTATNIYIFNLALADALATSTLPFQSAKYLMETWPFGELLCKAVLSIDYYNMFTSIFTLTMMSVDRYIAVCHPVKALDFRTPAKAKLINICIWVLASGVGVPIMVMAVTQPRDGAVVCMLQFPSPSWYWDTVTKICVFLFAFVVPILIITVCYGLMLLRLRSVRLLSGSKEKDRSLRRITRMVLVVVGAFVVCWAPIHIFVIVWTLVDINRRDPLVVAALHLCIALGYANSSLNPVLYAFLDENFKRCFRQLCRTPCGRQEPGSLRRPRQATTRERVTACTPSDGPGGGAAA
Delta-type opioid receptor (Homo sapiens), sequence (P41143 whole entry): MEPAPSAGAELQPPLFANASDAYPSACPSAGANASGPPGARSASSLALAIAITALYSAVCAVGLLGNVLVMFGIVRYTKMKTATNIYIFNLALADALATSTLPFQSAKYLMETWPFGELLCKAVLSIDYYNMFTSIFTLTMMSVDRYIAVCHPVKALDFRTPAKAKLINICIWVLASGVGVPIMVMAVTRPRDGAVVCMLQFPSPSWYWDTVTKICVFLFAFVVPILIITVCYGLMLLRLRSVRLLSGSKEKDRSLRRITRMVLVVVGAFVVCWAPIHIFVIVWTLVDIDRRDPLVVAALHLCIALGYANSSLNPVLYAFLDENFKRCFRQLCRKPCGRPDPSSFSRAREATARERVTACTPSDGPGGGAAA
Kappa-type opioid receptor (Cavia porcellus), sequence (P41144 whole entry): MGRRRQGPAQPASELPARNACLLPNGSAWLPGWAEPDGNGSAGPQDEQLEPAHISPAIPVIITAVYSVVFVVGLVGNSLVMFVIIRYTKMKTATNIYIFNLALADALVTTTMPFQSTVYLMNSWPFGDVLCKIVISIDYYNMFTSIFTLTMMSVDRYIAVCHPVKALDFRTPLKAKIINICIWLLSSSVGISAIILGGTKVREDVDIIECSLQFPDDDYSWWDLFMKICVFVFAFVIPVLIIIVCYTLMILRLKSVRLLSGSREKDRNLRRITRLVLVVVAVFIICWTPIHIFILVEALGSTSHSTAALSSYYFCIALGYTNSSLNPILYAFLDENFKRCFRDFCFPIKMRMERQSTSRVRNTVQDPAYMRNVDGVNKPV
T4 sequence (P35372 whole entry, looked up): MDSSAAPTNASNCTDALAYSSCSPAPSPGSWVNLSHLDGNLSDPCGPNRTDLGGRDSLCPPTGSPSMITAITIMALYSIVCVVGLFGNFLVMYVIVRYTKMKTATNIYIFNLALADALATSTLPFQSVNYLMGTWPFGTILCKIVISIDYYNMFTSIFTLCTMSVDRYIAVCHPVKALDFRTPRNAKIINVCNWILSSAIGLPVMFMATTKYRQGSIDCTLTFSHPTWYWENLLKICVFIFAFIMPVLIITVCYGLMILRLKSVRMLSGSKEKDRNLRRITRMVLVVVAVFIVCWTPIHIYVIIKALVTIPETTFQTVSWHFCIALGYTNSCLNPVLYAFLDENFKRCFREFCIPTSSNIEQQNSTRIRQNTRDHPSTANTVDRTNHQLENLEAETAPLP
T4 sequence (P41145 whole entry, looked up): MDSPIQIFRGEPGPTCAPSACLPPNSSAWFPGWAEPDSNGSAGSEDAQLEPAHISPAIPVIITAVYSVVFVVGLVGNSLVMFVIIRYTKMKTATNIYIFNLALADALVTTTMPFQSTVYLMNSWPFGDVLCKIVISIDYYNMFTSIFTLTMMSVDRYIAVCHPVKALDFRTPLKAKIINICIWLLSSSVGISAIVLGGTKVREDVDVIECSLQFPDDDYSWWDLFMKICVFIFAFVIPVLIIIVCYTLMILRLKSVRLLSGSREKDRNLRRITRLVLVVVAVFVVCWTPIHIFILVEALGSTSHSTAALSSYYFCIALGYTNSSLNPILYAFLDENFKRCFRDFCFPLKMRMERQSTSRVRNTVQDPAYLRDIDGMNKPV
T3 sequence (P35372 whole entry, looked up): as the sequence (P35372 whole entry, looked up) above
T3 sequence (P41143 whole entry, looked up): as the sequence (P41143 whole entry) above
T2 sequence (P41144 whole entry): as the sequence (P41144 whole entry) above
Kappa-type opioid receptor (Homo sapiens), sequence (P41145 whole entry): as the sequence (P41145 whole entry, looked up) above

In the case of CC(=O)NC1=NC([C@]2(NC(C)=O)CC[C@@]3(O)[C@H]4Cc5ccc(O)c6c5C3(CCN4CC3CC3)[C@H]2O6)=N[C@]12CC[C@@]1(O)[C@H]3Cc4ccc(O)c5c4C1(CCN3CC1CC1)[C@H]2O5, the Ke [1] is reported as 1.9 nM, the Ke [2] is reported as 44 nM and the IC50 ratio [3] is reported as 1.4. It also gave an IC50 ratio [4] of 3.3, an IC50 ratio [5] of 11.7 and a Ke ratio [6] of 23.

NC1=NC([C@]2(N)CC[C@@]3(O)[C@H]4Cc5ccc(O)c6c5C3(CCN4CC3CC3)[C@H]2O6)=N[C@]12CC[C@@]1(O)[C@H]3Cc4ccc(O)c5c4C1(CCN3CC1CC1)[C@H]2O5 gave an ED50 (Mus musculus [7]) of 25.6 µmol/kg, an ED50 (Mus musculus [8]) of 68.7 µmol/kg and a Ki (Mu-type opioid receptor [9]) of 0.98 nM. The Ki [10] was 88 nM, the Ke [11] was 57 nM and the Ke [12] was 0.07 nM. It also gave a Ke [13] of 4.7 nM, a Ke [14] of 12 nM and a Ke [15] of 66 nM. The ED50 ratio [16] was 0.66, the ED50 ratio [17] was 0.72 and the ED50 ratio [18] was 4. The IC50 ratio [3] was 2.8, the IC50 ratio [4] was 9.1 and the IC50 ratio [5] was 65. For the same compound, the Ke ratio [19] was 187, the Ke ratio [20] was 184 and the Ke ratio [21] was 90. The Ke ratio [22] was 40, the Ke ratio [23] was 814 and the Ke ratio [24] was 171. The Ke ratio [25] was 67, the ED50 (Mus musculus [26]) was 16 nM mouse-1 and the Ke ratio [27] was 943.

NC(=O)[C@]1(N)CC[C@@]2(O)[C@H]3Cc4ccc(O)c5c4C2(CCN3CC2CC2)[C@H]1O5 showed a Ke [1] of 9.8 nM, a Ke [2] of 44 nM and an IC50 ratio [3] of 0.89. For the same compound, the IC50 ratio [4] was 3.3, the IC50 ratio [5] was 11.2 and the Ke ratio [22] was 4.5.

For N[C@]1(C(=O)O)CC[C@@]2(O)[C@H]3Cc4ccc(O)c5c4C2(CCN3CC2CC2)[C@H]1O5, the Ke [28] was 139 nM, the Ke [1] was 0.65 nM and the Ke [2] was 19 nM. It also gave an IC50 ratio [3] of 1.7, an IC50 ratio [4] of 6.2 and an IC50 ratio [5] of 154. For the same compound, the Ke selectivity ratio [20] was 214 and the Ke selectivity ratio [22] was 30.

Compound N[C@@]1(C(=O)O)CC[C@@]2(O)[C@H]3Cc4ccc(O)c5c4C2(CCN3CC2CC2)[C@H]1O5 has a Ke [1] of 27 nM, a Ke [2] of 10 nM and an IC50 ratio [3] of 1.1. It also gave an IC50 ratio [4] of 1.9 and an IC50 ratio [5] of 4.8.

Work on O=C1NC(=O)[C@@]2(CC[C@@]3(O)[C@H]4Cc5ccc(O)c6c5[C@@]3(CCN4CC3CC3)[C@H]2O6)N1 yielded an IC50 (Mu-type opioid receptor [29]) of 71 nM.

N=C(N)[C@]1(N)CC[C@@]2(O)[C@H]3Cc4ccc(O)c5c4[C@@]2(CCN3CC2CC2)[C@H]1O5 gave an IC50 (Mu-type opioid receptor [29]) of 18 nM.

N[C@@]1(C2=NC(=O)[C@@]3(CC[C@@]4(O)[C@H]5Cc6ccc(O)c7c6C4(CCN5CC4CC4)[C@H]3O7)N2)CC[C@@]2(O)[C@H]3Cc4ccc(O)c5c4C2(CCN3CC2CC2)[C@H]1O5 showed a Ki [30] of 5.8 nM, a Ke [1] of 0.46 nM and an IC50 ratio [3] of 0.87. For the same compound, the IC50 ratio [4] was 1.1, the IC50 ratio [5] was 11.8 and the Ke ratio [19] was 151. For the same compound, the Ke ratio [21] was 5.

In the case of N#C[C@@]1(N)CC[C@@]2(O)[C@H]3Cc4ccc(O)c5c4C2(CCN3CC2CC2)[C@H]1O5, the Ke [28] is reported as 67 nM, the Ke [1] is reported as 1.3 nM and the Ke [2] is reported as 6 nM. The IC50 ratio [3] was 2.5, the IC50 ratio [4] was 17.5 and the IC50 ratio [5] was 79. The Ke ratio [6] was 4.7 and the Ke ratio [31] was 52.
